{
  "source": "ChEMBL document CHEMBL1138555",
  "about": "“N-acylated and N,N'-diacylated imidazolidine-2-thione derivatives and N,N'-diacylated tetrahydropyrimidine-2(1H)-thione analogues: synthesis and antiproliferative activity” (Eur J Med Chem, 2009)",
  "note": "pIC50: −log10 of the molar value.",
  "data": [
    {"test_system": "BT-549", "assay": "Growth inhibition of human BT549 cells after 48 hrs by sulforhodamine B assay", "type": "functional", "settings": "BT-549, 48 h", "in_short": "(§1)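 NCI screen panel. Five 10-fold concentrations from 10^-4 to 10^-8 M. Exposure for the last 48 h of a 72 h incubation. Growth estimated by sulforhodamine B protein assay. GI50 is the concentration giving 50% growth inhibition. Where that level was not reached or was exceeded, the value is given as above or below the highest or lowest concentration tested.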", "units": {"GI50": "µM"}, "values": [
      {"smiles": "COc1cc(C(=O)N2CCN(C(=O)c3cc(OC)c(OC)c(OC)c3)C2=S)cc(OC)c1OC", "GI50": 17.4}
    ]},
    {"test_system": "SF-539", "assay": "Growth inhibition of human SF539 cells after 48 hrs by sulforhodamine B assay", "type": "functional", "settings": "SF-539, 48 h", "in_short": "as §1", "units": {"GI50": "µM"}, "values": [
      {"smiles": "COc1cc(C(=O)N2CCN(C(=O)c3cc(OC)c(OC)c(OC)c3)C2=S)cc(OC)c1OC", "GI50": 14.5}
    ]},
    {"test_system": "RXF 393", "assay": "Growth inhibition of human RXF393 cells after 48 hrs by sulforhodamine B assay", "type": "functional", "settings": "RXF 393, 48 h", "in_short": "as §1", "units": {"GI50": "µM"}, "values": [
      {"smiles": "COc1cc(C(=O)N2CCN(C(=O)c3cc(OC)c(OC)c(OC)c3)C2=S)cc(OC)c1OC", "GI50": 14.3}
    ]},
    {"test_system": "M14", "assay": "Growth inhibition of human M14 cells after 48 hrs by sulforhodamine B assay", "type": "functional", "settings": "M14, 48 h", "in_short": "as §1", "units": {"GI50": "µM"}, "values": [
      {"smiles": "COc1cc(C(=O)N2CCN(C(=O)c3cc(OC)c(OC)c(OC)c3)C2=S)cc(OC)c1OC", "GI50": 16.8}
    ]},
    {"test_system": "HCC 2998", "assay": "Growth inhibition of human HCC2998 cells after 48 hrs by sulforhodamine B assay", "type": "functional", "settings": "HCC 2998, 48 h", "in_short": "as §1", "units": {"GI50": "µM"}, "values": [
      {"smiles": "COc1cc(C(=O)N2CCN(C(=O)c3cc(OC)c(OC)c(OC)c3)C2=S)cc(OC)c1OC", "GI50": 19}
    ]},
    {"test_system": "SN12C", "assay": "Growth inhibition of human SN12C cells after 48 hrs by sulforhodamine B assay", "type": "functional", "settings": "not given", "in_short": "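NCI in vitro panel screen. Compounds tested at five 10-fold dilutions, 10^-4 to 10^-8 M. Cells in 96-well plates were exposed for the last 48 h of a 72 h incubation. Viability/growth was read by sulforhodamine B protein assay. GI50 is the concentration giving 50% growth inhibition. Values beyond the tested range are reported as greater or less than the maximum or minimum concentration.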", "units": {"GI50": "µM"}, "values": [
      {"smiles": "COc1cc(C(=O)N2CCN(C(=O)c3cc(OC)c(OC)c(OC)c3)C2=S)cc(OC)c1OC", "GI50": 17.1}
    ]},
    {"test_system": "HCT-116", "assay": "Growth inhibition of human HCT116 cells after 48 hrs by sulforhodamine B assay", "type": "functional", "settings": "HCT-116, 48 h", "in_short": "as §1", "units": {"GI50": "µM"}, "values": [
      {"smiles": "COc1cc(C(=O)N2CCN(C(=O)c3cc(OC)c(OC)c(OC)c3)C2=S)cc(OC)c1OC", "GI50": 18.2}
    ]},
    {"test_system": "A549", "assay": "Growth inhibition of human A549 cells after 48 hrs by sulforhodamine B assay", "type": "functional", "settings": "A549, 48 h", "in_short": "as §1", "units": {"GI50": "µM"}, "values": [
      {"smiles": "COc1cc(C(=O)N2CCN(C(=O)c3cc(OC)c(OC)c(OC)c3)C2=S)cc(OC)c1OC", "GI50": 19.9}
    ]},
    {"test_system": "HOP-62", "assay": "Growth inhibition of human HOP62 cells after 48 hrs by sulforhodamine B assay", "type": "functional", "settings": "HOP-62, 48 h", "in_short": "as §1", "units": {"GI50": "µM"}, "values": [
      {"smiles": "COc1cc(C(=O)N2CCN(C(=O)c3cc(OC)c(OC)c(OC)c3)C2=S)cc(OC)c1OC", "GI50": 15.2}
    ]},
    {"test_system": "A498", "assay": "Growth inhibition of human A498 cells after 48 hrs by sulforhodamine B assay", "type": "functional", "settings": "A498, 48 h", "in_short": "as §1", "units": {"GI50": "µM"}, "values": [
      {"smiles": "COc1cc(C(=O)N2CCN(C(=O)c3cc(OC)c(OC)c(OC)c3)C2=S)cc(OC)c1OC", "GI50": 17.7}
    ]},
    {"test_system": "DU-145", "assay": "Growth inhibition of human DU145 cells after 48 hrs by sulforhodamine B assay", "type": "functional", "settings": "DU-145, 48 h", "in_short": "as §1", "units": {"GI50": "µM"}, "values": [
      {"smiles": "COc1cc(C(=O)N2CCN(C(=O)c3cc(OC)c(OC)c(OC)c3)C2=S)cc(OC)c1OC", "GI50": 13.6}
    ]},
    {"test_system": "KM12", "assay": "Growth inhibition of human KM12 cells after 48 hrs by sulforhodamine B assay", "type": "functional", "settings": "KM12, 48 h", "in_short": "as §1", "units": {"GI50": "µM"}, "values": [
      {"smiles": "COc1cc(C(=O)N2CCN(C(=O)c3cc(OC)c(OC)c(OC)c3)C2=S)cc(OC)c1OC", "GI50": 14.2}
    ]},
    {"test_system": "ACHN", "assay": "Growth inhibition of human ACHN cells after 48 hrs by sulforhodamine B assay", "type": "functional", "settings": "not given", "in_short": "as §1", "units": {"GI50": "µM"}, "values": [
      {"smiles": "COc1cc(C(=O)N2CCN(C(=O)c3cc(OC)c(OC)c(OC)c3)C2=S)cc(OC)c1OC", "GI50": 17.8}
    ]},
    {"test_system": "SF-268", "assay": "Growth inhibition of human SF268 cells after 48 hrs by sulforhodamine B assay", "type": "functional", "settings": "SF-268, 48 h", "in_short": "as §1", "units": {"GI50": "µM"}, "values": [
      {"smiles": "COc1cc(C(=O)N2CCN(C(=O)c3cc(OC)c(OC)c(OC)c3)C2=S)cc(OC)c1OC", "GI50": 11.5}
    ]},
    {"test_system": "NCI-H522", "assay": "Growth inhibition of human NCI-H522 cells after 48 hrs by sulforhodamine B assay", "type": "functional", "settings": "NCI-H522, 48 h", "in_short": "as §1", "units": {"GI50": "µM"}, "values": [
      {"smiles": "COc1cc(C(=O)N2CCN(C(=O)c3cc(OC)c(OC)c(OC)c3)C2=S)cc(OC)c1OC", "GI50": 3.7}
    ]},
    {"test_system": "CAKI-1", "assay": "Growth inhibition of human Caki1 cells after 48 hrs by sulforhodamine B assay", "type": "functional", "settings": "CAKI-1, 48 h", "in_short": "as §1", "units": {"GI50": "µM"}, "values": [
      {"smiles": "COc1cc(C(=O)N2CCN(C(=O)c3cc(OC)c(OC)c(OC)c3)C2=S)cc(OC)c1OC", "GI50": 12.3}
    ]},
    {"test_system": "MT4", "assay": "Antiproliferative activity against human MT4 cells assessed as reduction of growth by MTT assay", "type": "functional, cell-based", "settings": "not given", "in_short": "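MT-4 lymphoblastoid T cells (ATCC) in RPMI 1640 with 10% FCS, penicillin/streptomycin, checked for mycoplasma. 1 × 10⁴ mock-infected cells per well with serial dilutions from a 100 mM DMSO stock. Incubated 4 days at 37 °C, viable cells counted by MTT. IC50 versus untreated controls by linear regression. Mean of three separate experiments.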", "values": [
      {"smiles": "COc1cc(C(=O)N2CCN(C(=O)c3cc(OC)c(OC)c(OC)c3)C2=S)cc(OC)c1OC", "pIC50": 5.15}
    ]},
    {"test_system": "IGROV-1", "assay": "Growth inhibition of human IGROV1 cells after 48 hrs by sulforhodamine B assay", "type": "functional", "settings": "IGROV-1, 48 h", "in_short": "as §1", "units": {"GI50": "µM"}, "values": [
      {"smiles": "COc1cc(C(=O)N2CCN(C(=O)c3cc(OC)c(OC)c(OC)c3)C2=S)cc(OC)c1OC", "GI50": 24.7}
    ]},
    {"test_system": "HL-60(TB)", "assay": "Growth inhibition of human HL-60(TB) cells after 48 hrs by sulforhodamine B assay", "type": "functional", "settings": "HL-60, 48 h", "in_short": "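NCI 60-cell-line screen protocol: cells exposed to compound at five 10-fold dilutions from 10^-4 to 10^-8 M for the last 48 h of a 72 h incubation. Sulforhodamine B protein assay estimated viability/growth. GI50 (50% growth inhibition) derived; where not reached or exceeded, reported as greater or less than the highest or lowest concentration tested.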", "units": {"GI50": "µM"}, "values": [
      {"smiles": "COc1cc(C(=O)N2CCN(C(=O)c3cc(OC)c(OC)c(OC)c3)C2=S)cc(OC)c1OC", "GI50": 16}
    ]}
  ]
}
